Source: ChEMBL document CHEMBL1938351, “The discovery of potent antagonists of NPBWR1 (GPR7)” (Bioorg Med Chem Lett, 2012)
The source made the active and inactive calls. The rule behind the calls is not given here.

Key:
[1] = target: T1, Neuropeptides B/W receptor type 1 (Mus musculus, UniProt P49681); assay: Displacement of [125]-hNPW23 from mouse NPBWR1 expressed in CHO-K1 cells membrane by scintillation proximity assay; assay type: cell membranes
T1 sequence (P49681 whole entry): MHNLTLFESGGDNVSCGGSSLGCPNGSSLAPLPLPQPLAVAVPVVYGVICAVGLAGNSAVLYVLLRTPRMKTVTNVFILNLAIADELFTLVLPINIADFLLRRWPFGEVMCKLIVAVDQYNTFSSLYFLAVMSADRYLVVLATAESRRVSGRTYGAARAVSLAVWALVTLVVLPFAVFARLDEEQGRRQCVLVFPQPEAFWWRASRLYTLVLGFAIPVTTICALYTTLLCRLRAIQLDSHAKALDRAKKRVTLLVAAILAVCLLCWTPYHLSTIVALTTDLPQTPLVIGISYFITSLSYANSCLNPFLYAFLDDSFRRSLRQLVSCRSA

[2] = target: T1, Neuropeptides B/W receptor type 1; assay: Antagonist activity at mouse NPBWR1 expressed in CHO-K1 cells assessed as inhibition of hNPW23 and forskolin-stimulated cAMP production after 1 hr by TR-FRET assay; assay type: functional, cell-based
LLC-PK1 = assay: P-glycoprotein-mediated efflux in pig LLC-PK1 cells expressing MDR1; assay type: cell-based; conditions: Sus scrofa
[3] = Metabolic stability in mouse liver microsomes assessed as compound remaining after 30 mins; assay type: ADME, Microsome; conditions: read-out: Stability
In short: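 Compounds were incubated with mouse liver microsomes. The read-out was the percentage of parent compound remaining at 30 min.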

[4] = target: T2, Neuropeptides B/W receptor type 1 (Homo sapiens, UniProt P48145); assay: Displacement of [125]-hNPW23 from human NPBWR1 expressed in CHO-K1 cells membrane by scintillation proximity assay; assay type: cell membranes
T2 sequence (P48145 whole entry): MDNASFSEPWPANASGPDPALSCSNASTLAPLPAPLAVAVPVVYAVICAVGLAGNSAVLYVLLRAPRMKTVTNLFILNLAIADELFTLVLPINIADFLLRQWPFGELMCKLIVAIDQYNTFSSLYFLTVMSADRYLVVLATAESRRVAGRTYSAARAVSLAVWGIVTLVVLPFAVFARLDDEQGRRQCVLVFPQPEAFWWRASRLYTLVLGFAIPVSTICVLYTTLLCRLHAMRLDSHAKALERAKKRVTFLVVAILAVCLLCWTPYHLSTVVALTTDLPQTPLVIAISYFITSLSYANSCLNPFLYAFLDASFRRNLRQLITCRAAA

[5] = target: T2, Neuropeptides B/W receptor type 1; assay: Antagonist activity at human NPBWR1 expressed in CHO-K1 cells assessed as inhibition of hNPW23 and forskolin-stimulated cAMP production after 1 hr by TR-FRET assay; assay type: functional, cell-based

| Compound | IC50 [1] [nM] | IC50 [2] [nM] | Activity (LLC-PK1) | remaining at 0.5 h [3] [%] | IC50 [4] [nM] | IC50 [5] [nM] |
| --- | --- | --- | --- | --- | --- | --- |
| COc1ccc(C2(N[C@@H]3CC[C@H](C(=O)N4CCN(c5ccc(Cl)cn5)CC4)[C@@H](c4ccsc4)C3)CC2)cc1 | 56 | 523 |  |  |  |  |
| CC(C)(N[C@@H]1CC[C@H](C(=O)N2CCN(c3ccc(Cl)cn3)CC2)[C@@H](c2ccsc2)C1)c1ccc([N+](=O)[O-])cc1 | 100 | 1100 |  |  |  |  |
| COc1ccc([C@@H](C)N[C@@H]2CC[C@H](C(=O)N3CCN(c4ccc(Cl)cc4)CC3)[C@@H](c3ccsc3)C2)cc1 | 3720 | 3860 |  |  |  |  |
| COc1ccc(C2(N[C@@H]3CC[C@H](C(=O)N4CCN(c5nc6cc(F)ccc6[nH]5)CC4)[C@@H](c4ccsc4)C3)CCC2)cc1 | 0.42 | 0.66 | Active | < 10 |  |  |
| COc1ccc(C2(N[C@@H]3CC[C@H](C(=O)N4CCN(c5nnc(Br)s5)CC4)[C@@H](c4ccsc4)C3)CCC2)cc1 |  |  | Active | < 10 |  |  |
| COc1ccc([C@@H](C)N[C@@H]2CC[C@H](C(=O)N3CCN(c4nccs4)CC3)[C@@H](c3ccsc3)C2)cc1 | 194 | 207 |  |  |  |  |
| COc1ccc([C@@H](C)N[C@@H]2CC[C@H](C(=O)N3CCN(c4ccc(C(F)(F)F)cn4)CC3)[C@@H](c3ccsc3)C2)cc1 |  | 200 |  |  |  |  |
| COc1ccc(C2(N[C@@H]3CC[C@H](C(=O)N4CCN(c5nc6ccccc6o5)CC4)[C@@H](c4ccsc4)C3)CCC2)cc1 |  |  | Active | < 10 |  |  |
| COc1ccc([C@@H](C)N[C@@H]2CC[C@H](C(=O)N3CCN(c4ccc(Cl)cn4)CC3)[C@@H](c3ccsc3)C2)cc1 | 25 | 360 | Active | 0 | 324 | 1920 |
| COc1ccc([C@@H](C)N[C@@H]2CC[C@H](C(=O)N3CCN(c4nc5ccccc5[nH]4)CC3)[C@@H](c3ccsc3)C2)cc1 | 8.3 | 20 |  |  |  |  |
| COc1ccc([C@@H](C)N[C@@H]2CC[C@H](C(=O)N3CCN(c4cc(Cl)ccn4)CC3)[C@@H](c3ccsc3)C2)cc1 |  | 2140 |  |  |  |  |
| O=C([C@H]1CC[C@@H](NC2(c3ccc(Br)cc3)CCC2)C[C@@H]1c1ccsc1)N1CCN(c2ccc(Cl)cn2)CC1 | 82 | 601 |  |  |  |  |
| COc1ccc([C@@H](C)N[C@@H]2CC[C@H](C(=O)N3CCN(c4nnc(C(F)(F)F)s4)CC3)[C@@H](c3ccsc3)C2)cc1 | 42 | 115 |  |  |  |  |
| COc1ccc(CN[C@@H]2CC[C@H](C(=O)N3CCN(c4ccc(Cl)cn4)CC3)[C@@H](c3ccsc3)C2)cc1 | 1520 | 3590 |  |  |  |  |
| O=C([C@H]1CC[C@@H](NC2(c3ccccc3Br)CCC2)C[C@@H]1c1ccsc1)N1CCN(c2ccc(Cl)cn2)CC1 | 2200 | 2210 |  |  |  |  |
| COc1ccc([C@@H](C)N[C@@H]2CC[C@H](C(=O)N3CCN(c4cccc(Cl)n4)CC3)[C@@H](c3ccsc3)C2)cc1 |  | 7490 |  |  |  |  |
| C[C@@H](N[C@@H]1CC[C@H](C(=O)N2CCN(c3ccc(Cl)cn3)CC2)[C@@H](c2ccsc2)C1)c1ccc(Br)cc1 | 134 | 2630 |  |  |  |  |
| COc1ccc([C@@H](C)N[C@@H]2CC[C@H](C(=O)N3CCN(c4ccc(C#N)cn4)CC3)[C@@H](c3ccsc3)C2)cc1 | 1140 | 7050 |  |  |  |  |
| COc1ccc([C@@H](C)N[C@@H]2CC[C@H](C(=O)N3CCN(c4ccc(OC)cn4)CC3)[C@@H](c3ccsc3)C2)cc1 |  | 7300 |  |  |  |  |
| CC(C)(N[C@@H]1CC[C@H](C(=O)N2CCN(c3ccc(Cl)cn3)CC2)[C@@H](c2ccsc2)C1)c1ccc(F)cc1 | 17 | 320 |  |  |  |  |
| COc1ccc([C@@H](C)N[C@@H]2CC[C@H](C(=O)N3CCN(c4ccc(C)cn4)CC3)[C@@H](c3ccsc3)C2)cc1 | 74 | 400 |  |  |  |  |

| Compound | IC50 [1] [nM] | IC50 [2] [nM] | Activity (LLC-PK1) | remaining at 0.5 h [3] [%] | IC50 [4] [nM] | IC50 [5] [nM] |
| --- | --- | --- | --- | --- | --- | --- |
| O=C([C@H]1CC[C@@H](NC2(c3cccc(Br)c3)CCC2)C[C@@H]1c1ccsc1)N1CCN(c2ccc(Cl)cn2)CC1 | 160 | 972 |  |  |  |  |
| COc1ccc([C@@H](C)N[C@@H]2CC[C@H](C(=O)N3CCN(c4ncc(Br)s4)CC3)[C@@H](c3ccsc3)C2)cc1 | 14 | 55 |  |  |  |  |
| COc1ccc(C2(N[C@@H]3CC[C@H](C(=O)N4CCN(c5nc6cc(C)ccc6o5)CC4)[C@@H](c4ccsc4)C3)CCC2)cc1 |  |  | Active | < 10 |  |  |
| COc1ccc([C@@H](C)N[C@@H]2CC[C@H](C(=O)N3CCN(c4nc5ccccc5o4)CC3)[C@@H](c3ccsc3)C2)cc1 | 2.8 | 18 |  |  |  |  |
| COc1ccc(C2(N[C@@H]3CC[C@H](C(=O)N4CCN(c5nc6ccccc6s5)CC4)[C@@H](c4ccsc4)C3)CCC2)cc1 | 0.33 | 1.8 | Active | < 10 |  |  |
| COc1cccc(C2(N[C@@H]3CC[C@H](C(=O)N4CCN(c5ccc(Cl)cn5)CC4)[C@@H](c4ccsc4)C3)CCC2)c1 | 118 | 1020 |  |  |  |  |
| COc1ccc(C(C)(C)N[C@@H]2CC[C@H](C(=O)N3CCN(c4nc5ccccc5o4)CC3)[C@@H](c3ccsc3)C2)cc1 |  |  | Active | < 10 |  |  |
| COc1ccc(C2(N[C@@H]3CC[C@H](C(=O)N4CCN(c5nnc(C(F)(F)F)s5)CC4)[C@@H](c4ccsc4)C3)CCC2)cc1 |  |  | Active | < 10 |  |  |
| COc1ccc(C2(N[C@@H]3CC[C@H](C(=O)N4CCN(c5nc6cc(F)ccc6o5)CC4)[C@@H](c4ccsc4)C3)CCC2)cc1 | 0.2 | 0.86 | Active | < 10 |  |  |
| COc1ccc(C2(N[C@@H]3CC[C@H](C(=O)N4CCN(c5nc6ccc(F)cc6o5)CC4)[C@@H](c4ccsc4)C3)CCC2)cc1 | 0.18 | 1.3 | Active | < 10 |  |  |
| COc1ccc(C(C)(C)N[C@@H]2CC[C@H](C(=O)N3CCN(c4nc5ccccc5[nH]4)CC3)[C@@H](c3ccsc3)C2)cc1 |  |  | Active | < 10 |  |  |
| C[C@@H](N[C@@H]1CC[C@H](C(=O)N2CCN(c3ccc(Cl)cn3)CC2)[C@@H](c2ccsc2)C1)c1ccccc1 | 217 | 981 |  |  |  |  |
| COc1ccc(C2(N[C@@H]3CC[C@H](C(=O)N4CCN(c5ccc(Cl)cn5)CC4)[C@@H](c4ccsc4)C3)CCC2)cc1 | 3.1 | 20 |  |  |  |  |
| Cc1ccc(C(C)(C)N[C@@H]2CC[C@H](C(=O)N3CCN(c4ccc(Cl)cn4)CC3)[C@@H](c3ccsc3)C2)cc1 | 16 | 211 |  |  |  |  |
| COc1ccc([C@@H](C)N[C@@H]2CC[C@H](C(=O)N3CCN(c4ccccn4)CC3)[C@@H](c3ccsc3)C2)cc1 |  | 330 |  |  |  |  |
| COc1ccc(C2(N[C@@H]3CC[C@H](C(=O)N4CCN(c5nc6ccccc6[nH]5)CC4)[C@@H](c4ccsc4)C3)CCC2)cc1 | 1.1 | 3 | Active | < 10 | 5.9 | 11 |
| COc1ccc(C(C)(C)N[C@@H]2CC[C@H](C(=O)N3CCN(c4ccc(Cl)cn4)CC3)[C@@H](c3ccsc3)C2)cc1 | 11 | 43 |  |  |  |  |
| COc1ccc([C@@H](C)N[C@@H]2CC[C@H](C(=O)N3CCN(c4ncccc4Cl)CC3)[C@@H](c3ccsc3)C2)cc1 |  | > 32000 |  |  |  |  |
| CC(C)(N[C@@H]1CC[C@H](C(=O)N2CCN(c3ccc(Cl)cn3)CC2)[C@@H](c2ccsc2)C1)c1ccc(Cl)cc1 | 27 | 1700 |  |  |  |  |
| COc1ccc([C@@H](C)N[C@@H]2CC[C@H](C(=O)N3CCN(c4nc5ccccc5s4)CC3)[C@@H](c3ccsc3)C2)cc1 | 4.5 | 24 |  |  |  |  |
